Screening data as filed in PubChem BioAssay.
Most compounds without a hit are left out; they make up all but 5.9% or so of the library.
HUVEC inhibit = inhibitors of HUVEC proliferation, primary screen, cell-based, 384-well; CellTiter-Glo luminescence, 72 h; hits give low values; viability, % at 10 µM (by protocol); actives 1.1% (n = 86,000);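 active means viability at or below 30%; inactive means viability above 30%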
Fibroblast inh = antiproliferative effect on LL 47 fibroblasts – human, LL 47 cells, CellTiter-Glo luminescence, primary screen. AID 719, 2007. actives 1.1% (n = 85,000). viability, % at 10 µM. LL 47 human lung fibroblast viability, ATP luminescence; hits give low values;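 active means viability at or below 50% in the single dose screen; inactive means viability above 50%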;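 further: compound exposure lasted 72 h before the ATP readout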
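Test system: LL 47 human lung fibroblasts / Incubation: 72 h compound exposure at 37 °C after overnight plating / Technique: luminescent ATP detection, CellTiter-Glo / Compound dosing: 0.1% DMSO in all compound wells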
Jurkat tox 60K = cytotoxicity toward Jurkat T cells, primary screen, cytotoxicity control, cell-based, Jurkat E6.1, 60K MLSMR library | Jurkat E6.1 viability, ATP luminescence, 48 h | inhibition, % at 4 µM | actives 1.2% (n = 56,000) | AID 463, 2006;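 active means inhibition above the mean inhibition of all tested compounds plus 3 SD, cut at about 28% in these data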
Pyk2 oligo antag = antagonists of Pyk2 self-association, primary screen, Q293 cells, FERM NanoBiT luminescence, HTS; actives 0.83% (n = 99,000); Protein-tyrosine kinase 2-beta (Homo sapiens), Q14289; z-score (the deposit names both 25 µM and 10 µM); hits give low values;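 active means Z-score of -3 or lower, scaled per plate to the spread of control and sample wells; inactive means z-score above -3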;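 further: negative z-score means lost luminescence so less FERM oligomerization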
MT1-MMP txn act = MT1-MMP promoter reporter activation – cell-based, luciferase luminescence, primary screen; HT1080 MT1-MMP promoter luciferase reporter, overnight; hits give high values; activation factor at 10 µM; actives 0.16% (n = 86,000);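 active means activation factor of at least 2 for MT1-MMP transcription at 10 µM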
H69AR growth 86K = proliferation blockers of H69AR lung cancer cells, primary screen, cell-based, human, 86K library | actives 6% (n = 85,000) | AID 598, 2007 | H69AR lung tumor viability, ATP luminescence, 72 h; hits give low values | viability, % at 10 µM;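 active means viability at or below 40%; inactive means viability above 40%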;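 further: multidrug resistant small cell line overexpressing MRP-1 efflux transporter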
Of the large screens only hits and unclear results are named; the others gave an inactive call.

CCOc1ccc(N(C)S(=O)(=O)c2ccc3[nH]cc(C(=O)NCC4CCCO4)c(=O)c3c2)cc1 (centres undefined)	none
O=c1[nH]c(-c2ccccn2)nc2ccccc12	none (no result: Jurkat tox 60K)
Cc1cccc(C)c1NC(=O)CSc1nnc([C@@H]2CCCN2C(=O)OC(C)(C)C)o1	none (no result: Jurkat tox 60K)
COc1ccc(-c2cnc(N)nc2-c2ccc(OC)cc2O)cc1	Pyk2 oligo antag -3.06
CCCCN=c1sc(C(=O)OC)cc(=O)n1CCCC	none (no result: HUVEC inhibit, Fibroblast inh, Jurkat tox 60K, H69AR growth 86K)
CSc1cccc(NC(=O)C2CCCN(S(=O)(=O)c3ccc(F)cc3)C2)c1 (centres undefined)	H69AR growth 86K 21
C(=C\c1ccccc1)/CN1CCN(C(c2ccccc2)c2ccccc2)CC1	H69AR growth 86K 23 (no result: Jurkat tox 60K, Pyk2 oligo antag)
O=C1C(N2CCOCC2)=C(n2nnc3ccccc32)C(=O)c2ccccc21	HUVEC inhibit 2.2, Fibroblast inh 2.4, H69AR growth 86K 1.4 (no result: Jurkat tox 60K, MT1-MMP txn act)
CC(C)c1nc2sc3c(SCC(=O)NCc4ccco4)ncnc3c2c2c1CCC2	none (no result: Jurkat tox 60K)
COc1ccc(-c2nc(C)ncc2-c2csc(C)n2)c(O)c1	none (no result: Jurkat tox 60K)
CCCCN(CC)S(=O)(=O)c1ccc(C(=O)Nc2nnc(-c3cccs3)o2)cc1	HUVEC inhibit 5.0, Jurkat tox 60K 101, H69AR growth 86K 35 (no result: Pyk2 oligo antag)
CO/N=C(/CNC(=O)c1ccc(F)cc1)c1ccc(Cl)cc1	none (no result: HUVEC inhibit, Fibroblast inh, Jurkat tox 60K, MT1-MMP txn act, H69AR growth 86K)
OC1CCCN(c2c3c(nc4cc(-c5cccc(Cl)c5)nn24)CCC3)C1 (centres undefined)	Pyk2 oligo antag -3.2 (no result: Jurkat tox 60K)
Oc1ccc(-c2nc(-c3ccc(O)c(O)c3)cs2)cc1	Fibroblast inh 46, Jurkat tox 60K 97, H69AR growth 86K 12
COc1cc2c(cc1OC)C1(Nc3c-2c(C)nn3-c2ccccc2)C(=O)Nc2ccccc21 (centres undefined)	none (no result: Jurkat tox 60K)
Cc1ccc(Cl)cc1N1CCN(Cc2nc3c(c(=O)[nH]c(=O)n3C)n2CCc2ccccc2)CC1	Fibroblast inh 17.7, H69AR growth 86K 4.3
N=C1N(/N=C/c2ccccc2)C(=Nc2ccccc2)C(=S)N1c1ccccc1	MT1-MMP txn act 2, H69AR growth 86K 1.6 (no result: Jurkat tox 60K)
O=c1c2ccccc2nc2c3ccccc3c(NCCN3CCOCC3)nn12	Fibroblast inh 33, H69AR growth 86K 19 (no result: Jurkat tox 60K, Pyk2 oligo antag)
COc1cccc(NC(=O)c2ccc3snnc3c2)c1	none (no result: Jurkat tox 60K)
CSc1ccccc1NC(=O)c1ccccc1N(Cc1ccccc1)S(C)(=O)=O	none (no result: Jurkat tox 60K)
COc1ccc(C2C(C(C)=O)=C(O)C(=O)N2CCc2ccccc2)c(OC)c1 (centres undefined)	none
Fc1ccc(C(c2ccc(F)cc2)N2CCN(C/C=C/c3ccccc3)CC2)cc1	none (no result: Jurkat tox 60K, Pyk2 oligo antag)
COc1ccc(C(=O)Nc2cc(C)c3c(=O)oc4ccccc4c3n2)cc1	H69AR growth 86K 39 (no result: Jurkat tox 60K, Pyk2 oligo antag, MT1-MMP txn act)
Oc1ccc(-c2nnc(SCC3CCCCC3)o2)cc1	H69AR growth 86K 35
CCOc1ccc(S(=O)(=O)Nc2cccc(Cl)c2)cc1	H69AR growth 86K 10 (no result: Fibroblast inh)
COc1ccc(CCN2C(=O)c3[nH]nc(-c4ccccc4O)c3C2c2cccc(Cl)c2)cc1 (centres undefined)	HUVEC inhibit 15, Pyk2 oligo antag -3.5, H69AR growth 86K 23 (no result: Jurkat tox 60K)
O=C(Nc1nc2ccc(S(=O)(=O)N3CCCCC3)cc2s1)c1ccncc1	none
O=C(Nc1ccccc1Cl)C1CCCN(S(=O)(=O)c2ccc(F)cc2)C1 (centres undefined)	none (no result: Jurkat tox 60K)
O=C(CSc1cn(CCNC(=O)c2cccs2)c2ccccc12)NC1CCCC1	none (no result: Jurkat tox 60K, Pyk2 oligo antag, MT1-MMP txn act)
O=C(NCc1ccccn1)[C@H]1C[C@@H]1[C@H](NP(=O)(c1ccccc1)c1ccccc1)c1ccccc1	none (no result: HUVEC inhibit, Fibroblast inh, Jurkat tox 60K, Pyk2 oligo antag, H69AR growth 86K)
CCCn1c(NC(=O)c2cccc(C)c2C)nc2ccccc21	H69AR growth 86K 25 (no result: Jurkat tox 60K)
CCCCCOc1ccc(NC(=O)C(=O)NCCC2=CCCCC2)cc1	none (no result: Jurkat tox 60K)
Cc1ccccc1NC(=O)C(C)O/N=C/c1cccc([N+](=O)[O-])c1 (centres undefined)	none (no result: HUVEC inhibit, Fibroblast inh, Jurkat tox 60K, MT1-MMP txn act, H69AR growth 86K)
CCCCN(CCCC)S(=O)(=O)c1ccc(NS(=O)(=O)c2ccc(NC(C)=O)cc2)cc1	none (no result: Jurkat tox 60K)
CO/N=C/NC(=O)NOCc1ccc(Cl)cc1Cl	none (no result: Jurkat tox 60K, MT1-MMP txn act)
COc1cc(CNc2ccccc2SC)ccc1O	H69AR growth 86K 27 (no result: Fibroblast inh)
Cn1nc(-c2ccc(Cl)cc2)c2cc(C(=O)NCC3CCCO3)sc21 (centres undefined)	none (no result: Pyk2 oligo antag)
COc1cccc(C2C(C(=O)OC(C)C)=C(C)Nc3ncnn32)c1 (centres undefined)	none (no result: HUVEC inhibit, Fibroblast inh, H69AR growth 86K)
CSc1cccc(NC(=O)C2CCN(S(=O)(=O)c3ccc(F)cc3)CC2)c1	none
Cc1onc(-c2ccccc2Cl)c1C(=O)Nc1ccc(-c2nnc3n2CCCCC3)cc1	none
CCOC(=O)c1c(C(C)(C)C)oc2ccc(OCC#N)cc12	none
COC(=O)c1cc(=O)n(Cc2ccc3c(c2)OCO3)c(=Nc2ccc(F)c(Cl)c2)s1	H69AR growth 86K 33 (no result: Jurkat tox 60K, Pyk2 oligo antag, MT1-MMP txn act)
O=C1OCC2=C1C(c1ccc(F)cc1)Sc1ccccc1N2 (centres undefined)	none (no result: HUVEC inhibit, Fibroblast inh, Jurkat tox 60K, MT1-MMP txn act, H69AR growth 86K)
C=C(C)COc1ccc(-c2nc(N)ncc2-c2ccc(OC)cc2)c(O)c1	H69AR growth 86K 10.1 (no result: Pyk2 oligo antag)
COc1ccc(C2c3c(-c4ccccc4O)n[nH]c3C(=O)N2CCc2ccc(OC)c(OC)c2)cc1 (centres undefined)	Pyk2 oligo antag -3.5
CCOC(=O)c1sc(NC(=O)CSc2n[nH]c(-c3ccccc3)n2)c(C#N)c1C	none
CC(Oc1ccc(Cl)cc1Cl)c1nc(-c2ccc(NC(=O)c3ccccn3)cc2)no1 (centres undefined)	H69AR growth 86K 29 (no result: Jurkat tox 60K)
CCOC(=O)CSc1nc2cc(C)ccc2cc1C#N	H69AR growth 86K 34.1
CCn1c(-c2ccc(N)cc2)nc2ccccc21	none (no result: Pyk2 oligo antag)
Cn1c(=O)c2c(nc(Oc3ccc4c(c3)OCO4)n2Cc2ccc(Cl)cc2)n(C)c1=O	HUVEC inhibit 12, H69AR growth 86K 12 (no result: Fibroblast inh)
CC(C)(C)c1nc(N2CCN(C(=O)c3ccco3)CC2)c2nnn(Cc3ccccc3)c2n1	H69AR growth 86K 11 (no result: Jurkat tox 60K)
